Consider six compounds from article PMC11984575 (Neurobiology of Pain, 2025).

“Also recorded” adds a separate entry of the source.

In one data set the test system is rat NaV1.8 channels. Conditions: cited from earlier work; for potency in rats: ref Gilchrist et al., 2024, Osteen et al., 2025.
Data set [1] deals with humanized NaV1.8 rats. Description: CFA-induced thermal hyperalgesia. Type of data set: in vivo, rat. Conditions: one hour post dosing; for hind paw withdrawal latency vs vehicle (thermal hyperalgesia): 24 h after CFA. The method in brief: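 Male humanized NaV1.8 rats; baseline Hargreaves latency as mean of two trials, 20 s cutoff. CFA (50 μL, 1 mg/mL) given intraplantar into mid-plantar hind paw; latencies retested at 24 h. Rats then randomized to PO vehicle or test compound (1 or 10 mg/kg), or diclofenac 80 mg/kg ip. Latency read 1 h post-dose; blinded; n = 20/group; two-way ANOVA with Bonferroni; mean ± SD.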

For another data set, the target named is rodent NaV1.8 channel (Rattus norvegicus, UniProt Q62968). Type of data set: cell-based.
Data set [2] has as its target T1, human NaV1.8 (Homo sapiens, UniProt Q9Y5Y9). The format is cell-based.
Data set [3] addresses T1, human NaV1.8. Description: Automated patch clamp. Conditions: train of 10 pulses at 1 Hz vs first pulse. Type of data set: cell-based. A general note: Patch clamp records ionic current or voltage across a cell membrane.
The next data set addresses human NaV1.1 (Homo sapiens, UniProt P35498). Description: Automated patch clamp. The format is cell-based.
A further data set concerns the target human NaV1.2 (Homo sapiens, UniProt Q99250). Description: Automated patch clamp. The format is cell-based.
The target in a further data set is human NaV1.3 (Homo sapiens, UniProt Q9NY46). Description: Automated patch clamp. Type of data set: cell-based.
A further data set addresses human NaV1.4 (Homo sapiens, UniProt P35499). Description: Automated patch clamp. Conditions: vs human NaV1.8. The format is cell-based.
For a further data set, the target named is human NaV1.5 (Homo sapiens, UniProt Q14524). Description: Automated patch clamp. The format is cell-based.
The next data set deals with human NaV1.6 (Homo sapiens, UniProt Q9UQD0). Description: Automated patch clamp. The format is cell-based.
In the next data set the target is human NaV1.7 (Homo sapiens, UniProt Q15858). Description: Automated patch clamp. Type of data set: cell-based.
In a further data set the target is human NaV1.9 (Homo sapiens, UniProt Q9UI33). Description: Automated patch clamp. Type of data set: cell-based.
Data set [4] is described as follows: Rat plasma protein binding. The format is in vitro ADME.
For data set [5], the target named is Chimera 1: NaV1.5(1–711) – NaV1.8(660–890) – NaV1.5(940–2015) (Homo sapiens, UniProt Q14524+Q9Y5Y9). Description: QPatch II sodium currents of chimeric NaV channel in FS-293 HEK cells. The format is cell-based. Summed up: (§1)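 Chimeric NaV1.5/NaV1.8 constructs electroporated into FS-293 HEK cells; currents recorded on QPatch II. External (mM): 150 NaCl, 5 KCl, 2 CaCl2, 1 MgCl2, 10 HEPES, 12 dextrose, pH 7.3 (NaOH), 330 Osm. Steps from −90 to +10 mV; IC50 by non-linear regression, bounds 0–1, Hill slope free.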

In data set [6] the target is Chimera 2: NaV1.8(1–399) – NaV1.5(416–1199) – NaV1.8(1148–1956) (Homo sapiens, UniProt Q14524+Q9Y5Y9). The data set is described as above. Type of data set: cell-based. Conditions: VSDII of NaV1.5 swapped into NaV1.8. The method in brief: as §1
In data set [7] the target is Chimera A: NaV1.5(1–770) – NaV1.8(719–751) – NaV1.5(804–2015) (Homo sapiens, UniProt Q14524+Q9Y5Y9). The description is as above. Type of data set: cell-based. Summed up:
as §1

The target in data set [8] is Chimera B: NaV1.8(1–718) – NaV1.5(771–803) – NaV1.8(752–1956) (Homo sapiens, UniProt Q14524+Q9Y5Y9). The description is as above. Conditions: VSDIIS3 of NaV1.5 in NaV1.8. Type of data set: cell-based. Summed up: as §1
The subject of data set [9] is wild-type Sprague-Dawley rats. Description: Capsaicin nocifensive behavior. Conditions: 10 mg/kg PO, 1 h before capsaicin. Type of data set: in vivo, rat. The method in brief: (§2)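 Male rats, humanized or wild-type Sprague-Dawley, acclimated to chamber twice beforehand and 15 min on test day. Test compound given PO 1 h before intradermal capsaicin (25 μL, 0.01 %, in ethanol/Tween80/saline 20:7:73) into left hind paw. Flinches counted over 5 min; blinded, randomized order. Wild-type: n = 10/group, Student's t-test. Humanized dose-response: per-animal % inhibition of vehicle mean fitted against unbound plasma level (tail-vein blood post-test) for in vivo IC50.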

Data set [10] has as its system humanized NaV1.8 rats. Description: Capsaicin nocifensive behavior. Type of data set: in vivo, rat. Summed up:
as §2

In data set [11] the test system is humanized NaV1.8 rats. Description: Spinal nerve ligation. The format is in vivo, rat. Conditions: one-hour post-dosing. Summed up:
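Male humanized NaV1.8 rats; baseline von Frey PWT (Up-Down, plantar) <9 g excluded. Under isoflurane, L6 transverse process removed; L5 spinal nerve tightly ligated and cut. After 1 week, PWT >6 g excluded. Day 1: PO vehicle (10 % Tween 80) or 10 mg/kg; after 4-day washout and reassessment, PO vehicle or 1 mg/kg. PWT read 1 h post-dose; blinded; mixed-effects model, Bonferroni; mean ± SD.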

Data set [12] in a line: Total plasma exposure in CFA and SNL studies. Type of data set: in vivo, rat. Conditions: for Total plasma exposure: SNL study, approximately 1-hour post-dosing; for concentration at 4 h: rat, plasma, po. The method in brief: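 Tail-vein blood for total plasma levels after PO test compound (1 or 10 mg/kg): in CFA rats at 4 h post-dose, in SNL rats right after mechanical testing, about 1 h post-dose.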

The subject of data set [13] is all other recombinant human NaV channel isoforms. Conditions: highest concentrations tested (30–34 uM); ref Vardigan et al., 2024; cited from earlier work.
The subject of another data set is rat SNL model. Conditions: cited from earlier work.
The next data set concerns NaV1.8. Conditions: blocks more current as stimulation rate increases; ref Payne et al., 2015; cited from earlier work.

Usually IC50 stands for the point on the concentration scale where inhibition reaches its midpoint. By fraction unbound is commonly meant the share of the substance not bound to proteins or other matrix.

T1 sequence (Q9Y5Y9 whole entry): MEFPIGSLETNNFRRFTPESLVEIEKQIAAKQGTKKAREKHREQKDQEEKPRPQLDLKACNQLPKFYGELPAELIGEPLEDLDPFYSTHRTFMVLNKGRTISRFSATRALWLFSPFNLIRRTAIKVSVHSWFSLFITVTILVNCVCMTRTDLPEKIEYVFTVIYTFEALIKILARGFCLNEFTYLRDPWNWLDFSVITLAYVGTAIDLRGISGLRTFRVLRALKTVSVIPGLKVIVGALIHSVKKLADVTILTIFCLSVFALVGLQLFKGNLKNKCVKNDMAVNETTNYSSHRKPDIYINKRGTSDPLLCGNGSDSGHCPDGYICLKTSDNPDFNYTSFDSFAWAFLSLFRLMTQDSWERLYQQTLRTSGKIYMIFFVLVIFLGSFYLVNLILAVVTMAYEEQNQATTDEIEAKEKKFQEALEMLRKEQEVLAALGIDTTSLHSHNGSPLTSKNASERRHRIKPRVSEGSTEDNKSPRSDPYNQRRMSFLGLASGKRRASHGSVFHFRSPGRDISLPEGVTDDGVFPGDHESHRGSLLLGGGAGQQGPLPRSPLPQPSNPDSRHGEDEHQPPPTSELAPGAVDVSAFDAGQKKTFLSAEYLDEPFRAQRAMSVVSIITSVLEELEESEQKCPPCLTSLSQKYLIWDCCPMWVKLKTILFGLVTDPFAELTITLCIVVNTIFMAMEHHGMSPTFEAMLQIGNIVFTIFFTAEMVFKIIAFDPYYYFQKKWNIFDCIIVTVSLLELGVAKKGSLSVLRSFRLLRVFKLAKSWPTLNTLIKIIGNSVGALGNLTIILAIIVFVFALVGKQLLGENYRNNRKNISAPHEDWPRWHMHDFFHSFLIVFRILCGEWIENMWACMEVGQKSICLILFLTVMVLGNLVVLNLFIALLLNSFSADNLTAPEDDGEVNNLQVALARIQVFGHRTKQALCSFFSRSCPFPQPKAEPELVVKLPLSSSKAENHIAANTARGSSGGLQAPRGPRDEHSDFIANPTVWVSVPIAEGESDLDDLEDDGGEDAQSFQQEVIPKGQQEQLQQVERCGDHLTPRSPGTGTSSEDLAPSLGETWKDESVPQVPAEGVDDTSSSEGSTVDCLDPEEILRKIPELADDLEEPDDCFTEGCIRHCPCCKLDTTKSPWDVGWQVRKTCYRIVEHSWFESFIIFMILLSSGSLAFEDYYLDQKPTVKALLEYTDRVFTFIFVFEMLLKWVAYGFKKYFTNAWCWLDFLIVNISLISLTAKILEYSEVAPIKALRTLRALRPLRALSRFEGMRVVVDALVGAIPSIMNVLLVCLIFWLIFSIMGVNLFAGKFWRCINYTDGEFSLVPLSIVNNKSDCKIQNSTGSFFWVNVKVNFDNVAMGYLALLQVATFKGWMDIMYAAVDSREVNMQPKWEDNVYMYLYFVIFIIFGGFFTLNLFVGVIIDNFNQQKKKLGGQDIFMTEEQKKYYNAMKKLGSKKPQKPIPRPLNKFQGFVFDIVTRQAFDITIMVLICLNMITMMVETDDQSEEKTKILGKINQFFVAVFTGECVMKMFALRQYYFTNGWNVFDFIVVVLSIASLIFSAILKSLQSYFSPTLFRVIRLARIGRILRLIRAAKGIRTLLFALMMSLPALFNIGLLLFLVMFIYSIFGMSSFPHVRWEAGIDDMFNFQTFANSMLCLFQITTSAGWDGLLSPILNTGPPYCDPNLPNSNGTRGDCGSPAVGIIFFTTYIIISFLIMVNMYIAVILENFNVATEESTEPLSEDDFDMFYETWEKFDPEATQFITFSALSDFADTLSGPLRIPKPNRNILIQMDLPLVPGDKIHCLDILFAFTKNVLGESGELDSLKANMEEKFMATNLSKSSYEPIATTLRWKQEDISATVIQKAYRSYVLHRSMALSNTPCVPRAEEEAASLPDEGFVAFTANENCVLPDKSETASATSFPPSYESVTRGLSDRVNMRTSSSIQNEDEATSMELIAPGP
Chimera A: NaV1.5(1–770) – NaV1.8(719–751) – NaV1.5(804–2015), sequence (Q14524 1-770 limits assumed, change not shown): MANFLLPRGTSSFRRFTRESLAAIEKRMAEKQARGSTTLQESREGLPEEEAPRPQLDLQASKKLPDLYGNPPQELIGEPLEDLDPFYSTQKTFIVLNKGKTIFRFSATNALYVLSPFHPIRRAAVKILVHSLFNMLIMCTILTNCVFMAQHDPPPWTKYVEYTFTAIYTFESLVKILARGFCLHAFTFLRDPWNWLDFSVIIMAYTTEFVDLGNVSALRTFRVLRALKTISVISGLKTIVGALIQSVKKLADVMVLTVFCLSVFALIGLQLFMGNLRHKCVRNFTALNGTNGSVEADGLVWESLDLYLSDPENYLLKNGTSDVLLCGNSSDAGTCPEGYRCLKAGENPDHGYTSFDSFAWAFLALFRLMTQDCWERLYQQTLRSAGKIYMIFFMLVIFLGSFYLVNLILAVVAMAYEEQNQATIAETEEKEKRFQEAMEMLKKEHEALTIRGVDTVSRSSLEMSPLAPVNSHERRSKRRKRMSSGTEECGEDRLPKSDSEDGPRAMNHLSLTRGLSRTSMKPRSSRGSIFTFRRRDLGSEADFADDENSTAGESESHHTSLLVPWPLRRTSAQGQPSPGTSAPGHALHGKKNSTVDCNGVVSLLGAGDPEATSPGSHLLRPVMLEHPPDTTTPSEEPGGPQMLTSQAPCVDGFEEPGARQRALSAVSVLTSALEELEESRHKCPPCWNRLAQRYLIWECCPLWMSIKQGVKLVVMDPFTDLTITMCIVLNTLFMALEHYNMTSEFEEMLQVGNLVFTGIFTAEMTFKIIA
Chimera A: NaV1.5(1–770) – NaV1.8(719–751) – NaV1.5(804–2015), sequence (Q9Y5Y9 719-751 limits assumed, change not shown): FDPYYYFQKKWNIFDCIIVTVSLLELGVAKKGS
Chimera A: NaV1.5(1–770) – NaV1.8(719–751) – NaV1.5(804–2015), sequence (Q14524 804-2015 isoform Q14524-2 limits assumed): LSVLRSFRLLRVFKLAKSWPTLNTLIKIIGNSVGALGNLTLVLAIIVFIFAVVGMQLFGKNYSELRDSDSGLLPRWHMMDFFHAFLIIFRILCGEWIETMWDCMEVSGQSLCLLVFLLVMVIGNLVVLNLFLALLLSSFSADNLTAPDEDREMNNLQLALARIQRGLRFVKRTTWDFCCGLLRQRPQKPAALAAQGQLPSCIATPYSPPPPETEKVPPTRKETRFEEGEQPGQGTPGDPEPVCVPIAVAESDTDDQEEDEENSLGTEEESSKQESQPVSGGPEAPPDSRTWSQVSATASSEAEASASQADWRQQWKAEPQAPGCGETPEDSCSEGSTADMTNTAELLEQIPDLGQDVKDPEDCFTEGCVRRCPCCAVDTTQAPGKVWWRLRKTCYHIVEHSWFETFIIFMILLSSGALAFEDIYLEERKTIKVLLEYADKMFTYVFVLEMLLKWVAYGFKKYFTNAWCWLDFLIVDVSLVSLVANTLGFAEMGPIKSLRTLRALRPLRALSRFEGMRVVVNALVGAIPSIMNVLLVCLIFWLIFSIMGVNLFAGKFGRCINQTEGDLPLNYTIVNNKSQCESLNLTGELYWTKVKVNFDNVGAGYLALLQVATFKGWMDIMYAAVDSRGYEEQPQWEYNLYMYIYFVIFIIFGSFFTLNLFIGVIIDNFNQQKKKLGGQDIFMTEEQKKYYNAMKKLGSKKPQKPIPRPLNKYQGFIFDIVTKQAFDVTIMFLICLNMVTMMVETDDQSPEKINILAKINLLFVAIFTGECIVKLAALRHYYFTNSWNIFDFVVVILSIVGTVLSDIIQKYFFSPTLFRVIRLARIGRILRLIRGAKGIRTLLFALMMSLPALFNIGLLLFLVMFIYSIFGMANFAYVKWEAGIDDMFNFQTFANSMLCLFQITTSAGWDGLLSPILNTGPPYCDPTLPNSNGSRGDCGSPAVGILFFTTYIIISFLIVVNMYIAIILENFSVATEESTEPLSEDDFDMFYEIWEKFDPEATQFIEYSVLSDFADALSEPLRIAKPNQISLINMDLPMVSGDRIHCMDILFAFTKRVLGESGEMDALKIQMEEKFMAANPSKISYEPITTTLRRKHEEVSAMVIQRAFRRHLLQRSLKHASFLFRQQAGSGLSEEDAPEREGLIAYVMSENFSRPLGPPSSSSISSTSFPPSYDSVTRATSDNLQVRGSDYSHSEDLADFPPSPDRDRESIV

For `Cc1cc(F)ccc1Oc1ncc(C(F)(F)F)cc1C(=O)Nc1cccc([S@](C)(=N)=O)c1` [LTGO-33], the potency in rats result in the data set with rat NaV1.8 channels is reported as “reduced potency in rats”.
With `O=C(O)Cc1ccccc1Nc1c(Cl)cccc1Cl` [Diclofenac, reference compound], the “thermal hyperalgesia vs vehicle” value in the data set on humanized NaV1.8 rats [1] (80 mg/kg intraperitoneal, positive control) is given as “reversed thermal hyperalgesia”.
Regarding `Cc1ccc(C(=O)Nc2ccnc(S(N)(=O)=O)c2)c(N2CCCC(F)(F)CC2)n1` [MSD199, 2-(4,4-difluoroazepan-1-yl)-6-methyl-N-(2-sulfamoylpyridin-4-yl)-nicotinamide], the IC50 at rodent NaV1.8 channel is 4.83 µM; against human NaV1.8 [2] it was 0.0056 µM; against human NaV1.1, above 33.6 µM; at human NaV1.2 it was above 33.6 µM; against human NaV1.3, above 33.6 µM; at human NaV1.5 it was above 33.6 µM. The IC50 against human NaV1.6 is above 33.6 µM; on human NaV1.7, above 33.6 µM; against human NaV1.9, above 33 µM; in data set [5] it was 0.0011 µM; in data set [7] it was 0.0086 µM. In addition, the frequency dependency entry at human NaV1.8 [3] was “does not display frequency dependency”. In addition, at human NaV1.4, the “selectivity over recombinant human NaV1.4 channel” value is reported as around 2000 fold. The compound further gave a fraction unbound in [4] of 0.15. Further, the “sodium current inhibition, Chimera 2” value in data set [6] is listed as “disruption of sodium current inhibition”. Further, the “potency, Chimera B” value in [8] is “abolished the potency”. For the same compound, the “effect on capsaicin-induced nocifensive behavior” value in [9] is given as “had no effect; also recorded: no observable impact”; in the data set with humanized NaV1.8 rats [10] (10 mg/kg PO, 1 h before capsaicin (Fig. 2B), 10 mg/kg), “significantly blocked”. In addition, the “nocifensive responses vs vehicle, dose-response” value with humanized NaV1.8 rats [10] (1 mg/kg PO (Fig. 2C)), with humanized NaV1.8 rats [10] (3 mg/kg PO (Fig. 2C)) and in the data set with humanized NaV1.8 rats [10] (10 mg/kg PO (Fig. 2C)) was “significantly lower than vehicle” throughout. Besides, the “hind paw withdrawal latency vs vehicle (thermal hyperalgesia)” value in the data set on humanized NaV1.8 rats [1] (1 mg/kg PO) is listed as “but not at 1 mg/kg, significantly increased”; in the data set on humanized NaV1.8 rats [1] (10 mg/kg PO), “significantly increased”. Also, the “paw withdrawal thresholds vs vehicle (mechanical allodynia)” value in the data set on humanized NaV1.8 rats [11] (1 mg/kg PO) was “no significant antiallodynic effects; also recorded: did not significantly alter paw withdrawal thresholds”; in the data set with humanized NaV1.8 rats [11] (10 mg/kg PO) it was “demonstrated significant antiallodynic effects; also recorded: significant reversal of mechanical allodynia”. Further, the Total plasma exposure in data set [12] (1 mg/kg PO) is listed as 73.06 ± 4.71 nM; in data set [12] (10 mg/kg PO) it was 1117 ± 84.19 nM. For the same compound, the concentration at 4 h was 20.1 ± 5.1 nM in data set [12] (1 mg/kg) and 199 ± 27.3 nM in [12] (10 mg/kg). Also, the “inhibition of all other recombinant human NaV channel isoforms” value in [13] is given as “no inhibition”.
As for `COc1c([C@H]2[C@H](C(=O)Nc3ccnc(C(N)=O)c3)O[C@@](C)(C(F)(F)F)[C@H]2C)ccc(F)c1F` [VX-548], the potency in rats result in the data set on rat NaV1.8 channels is “reduced potency in rats”.
On to `COc1cc(NC(=O)c2ccc(-c3ccc(Cl)cc3)o2)cc(OC)c1` [Molecule A-803467], for which, in the data set with rat SNL model (rodents, ref Jarvis et al., 2007), the SNL-induced mechanical allodynia result is on record as “demonstrated reversal of SNL-induced mechanical allodynia”. Moreover, in the data set with rat NaV1.8 channels (ref Jarvis et al., 2007), the “potency in wildtype rodents” value is “exhibited reduced potency in wildtype rodents”.
`CNC(=O)c1ccc(-c2cc(Cl)cc(Cl)c2Cl)c(N)n1` [PF-01247324]: in the data set on rat SNL model (rat, ref Payne et al., 2015), the “neuropathic pain in rat SNL model” value is listed as “reversed neuropathic pain in the rat SNL model”. In the data set on NaV1.8, the frequency dependency entry is reported as “demonstrates frequency dependency”.
